Calls of active or inactive are those of the source. The rule behind the calls is not given here.
Assays:
[1] = test system: Tyrosine-protein kinase ABL1 (Homo sapiens), P00519 [H396P]; assay: Inhibition of phosphorylated ABL1 H396P mutant (unknown origin) at 1 uM by Ambit Kinomescan binding assay relative to control; values are per cent of control
[2] = target: Ribosomal protein S6 kinase alpha-1 (Homo sapiens) (UniProt Q15418); assay: Inhibition of C-terminal RSK1 kinase domain 2 (unknown origin) at 1 uM by Ambit Kinomescan binding assay relative to control
Summary of the method: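 In vitro ATP-site competition binding assay against a panel of over 420 kinases (KinomeScan), with compound tested at 10 or 1 μM.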

[3] = target: Phosphatidylinositol 4,5-bisphosphate 3-kinase catalytic subunit beta isoform (Homo sapiens) (UniProt P42338); assay: Inhibition of PIK3CB ATP labeling site in human Huh-7 cells at 10 uM by KiNativ Profiling analysis relative to control; format: cell-based
[4] = target: Serine/threonine-protein kinase 10 (Homo sapiens) (UniProt O94804); assay: Inhibition of LOK Lys1 labeling site harbouring NKETGALAAAKVIETK in human A-375 cells at 5 uM by KiNativ Profiling analysis relative to control; format: cell-based
RAW = assay: Inhibition of LPS induced JNK1/2 phosphorylation in mouse RAW cells preincubated for 1 hr followed by LPS stimulation and measured after 30 mins by Western blot analysis; format: functional, cell-based; conditions: dose 0.01-10 µM
[5] = target: Testis-specific serine/threonine-protein kinase 1 (Homo sapiens) (UniProt Q9BXA7); assay: Inhibition of TSSK1B (unknown origin) at 10 uM by Ambit Kinomescan binding assay
[6] = Inhibition of […] ATP labeling site in human Huh-7 cells at 1 uM by KiNativ Profiling analysis relative to control; conditions: condition cancer
[7] = target: Mitogen-activated protein kinase kinase kinase 4 (Homo sapiens) (UniProt Q9Y6R4); assay: Inhibition of MAP3K4 K2 labeling site in human Huh-7 cells at 1 uM by KiNativ Profiling analysis relative to control; format: cell-based
[8] = target: MAP/microtubule affinity-regulating kinase 3 (Homo sapiens) (UniProt P27448); assay: Inhibition of MARK3 K1 labeling site in human Huh-7 cells at 1 uM by KiNativ Profiling analysis relative to control; format: cell-based
[9] = target: Protein kinase C theta type (Homo sapiens) (UniProt Q04759); assay: Inhibition of PRKCQ (unknown origin) at 10 uM by Ambit Kinomescan binding assay
[10] = target: TRAF2 and NCK-interacting protein kinase (Homo sapiens) (UniProt Q9UKE5); assay: Inhibition of TNIK (unknown origin) at 10 uM by Ambit Kinomescan binding assay relative to control; values are per cent of control
[11] = target: Calcium/calmodulin-dependent protein kinase kinase 2 (Homo sapiens) (UniProt Q96RR4); assay: Inhibition of CAMKK2 (unknown origin) at 10 uM by Ambit Kinomescan binding assay relative to control
[12] = target: T1, Mitogen-activated protein kinase kinase kinase 3 (Homo sapiens) (UniProt Q99759); assay: Inhibition of MAP3K3 Lys2 labeling site in human A-375 cells at 0.5 uM by KiNativ Profiling analysis relative to control; format: cell-based
T1 sequence (whole entry): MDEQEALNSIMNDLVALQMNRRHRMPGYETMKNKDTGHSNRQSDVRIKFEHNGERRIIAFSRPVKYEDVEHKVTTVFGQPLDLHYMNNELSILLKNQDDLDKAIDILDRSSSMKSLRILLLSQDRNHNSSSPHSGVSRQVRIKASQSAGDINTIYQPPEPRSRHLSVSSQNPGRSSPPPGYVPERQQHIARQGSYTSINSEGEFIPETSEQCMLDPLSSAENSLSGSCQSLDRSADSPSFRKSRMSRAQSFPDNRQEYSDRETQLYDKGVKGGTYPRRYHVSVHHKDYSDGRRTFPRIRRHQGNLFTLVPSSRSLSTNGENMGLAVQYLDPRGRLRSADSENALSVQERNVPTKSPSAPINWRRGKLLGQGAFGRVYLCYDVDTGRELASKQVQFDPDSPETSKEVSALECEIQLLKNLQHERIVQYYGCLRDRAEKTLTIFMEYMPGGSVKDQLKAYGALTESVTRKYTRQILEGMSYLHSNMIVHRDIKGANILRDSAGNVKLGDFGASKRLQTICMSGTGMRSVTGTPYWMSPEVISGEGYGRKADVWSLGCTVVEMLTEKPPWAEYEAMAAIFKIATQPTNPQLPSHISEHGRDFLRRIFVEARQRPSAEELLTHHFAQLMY

[13] = target: Tyrosine-protein kinase JAK1 (Homo sapiens) (UniProt P23458); assay: Inhibition of JAK1 domain ACT labeling site in human Huh-7 cell lysate at 1 uM by KiNativ Profiling analysis relative to control; format: subcellular
[14] = target: Serine/threonine-protein kinase WNK1 (Homo sapiens) (UniProt Q9H4A3); assay: Inhibition of Wnk1 Lys2 labeling site in human Huh-7 cells at 1 uM by KiNativ Profiling analysis relative to control; format: cell-based
[15] = target: 5'-AMP-activated protein kinase catalytic subunit alpha-1 (Homo sapiens) (UniProt Q13131); assay: Inhibition of AMPKa1 Lys1 labeling site in human Huh-7 cell lysate at 1 uM by KiNativ Profiling analysis relative to control; format: subcellular
5'-AMP-activated protein kinase catalytic subunit alpha-1 (Homo sapiens), sequence (Q13131 whole entry, looked up): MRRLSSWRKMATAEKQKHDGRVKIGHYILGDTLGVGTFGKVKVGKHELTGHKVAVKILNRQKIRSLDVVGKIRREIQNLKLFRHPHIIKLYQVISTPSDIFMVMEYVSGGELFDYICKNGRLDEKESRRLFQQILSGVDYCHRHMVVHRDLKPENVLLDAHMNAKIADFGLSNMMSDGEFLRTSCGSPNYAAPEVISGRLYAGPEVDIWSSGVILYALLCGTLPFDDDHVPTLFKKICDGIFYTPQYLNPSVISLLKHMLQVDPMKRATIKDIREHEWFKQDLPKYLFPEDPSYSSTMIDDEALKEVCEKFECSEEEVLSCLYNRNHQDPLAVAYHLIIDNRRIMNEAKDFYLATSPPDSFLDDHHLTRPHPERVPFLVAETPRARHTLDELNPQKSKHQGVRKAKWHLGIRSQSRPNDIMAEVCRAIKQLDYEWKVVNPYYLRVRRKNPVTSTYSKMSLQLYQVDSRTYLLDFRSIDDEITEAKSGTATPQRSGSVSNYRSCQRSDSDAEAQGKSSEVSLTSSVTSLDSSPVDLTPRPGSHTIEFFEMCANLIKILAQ

TRAF2 and NCK-interacting protein kinase (Homo sapiens), sequence (Q9UKE5 whole entry, looked up): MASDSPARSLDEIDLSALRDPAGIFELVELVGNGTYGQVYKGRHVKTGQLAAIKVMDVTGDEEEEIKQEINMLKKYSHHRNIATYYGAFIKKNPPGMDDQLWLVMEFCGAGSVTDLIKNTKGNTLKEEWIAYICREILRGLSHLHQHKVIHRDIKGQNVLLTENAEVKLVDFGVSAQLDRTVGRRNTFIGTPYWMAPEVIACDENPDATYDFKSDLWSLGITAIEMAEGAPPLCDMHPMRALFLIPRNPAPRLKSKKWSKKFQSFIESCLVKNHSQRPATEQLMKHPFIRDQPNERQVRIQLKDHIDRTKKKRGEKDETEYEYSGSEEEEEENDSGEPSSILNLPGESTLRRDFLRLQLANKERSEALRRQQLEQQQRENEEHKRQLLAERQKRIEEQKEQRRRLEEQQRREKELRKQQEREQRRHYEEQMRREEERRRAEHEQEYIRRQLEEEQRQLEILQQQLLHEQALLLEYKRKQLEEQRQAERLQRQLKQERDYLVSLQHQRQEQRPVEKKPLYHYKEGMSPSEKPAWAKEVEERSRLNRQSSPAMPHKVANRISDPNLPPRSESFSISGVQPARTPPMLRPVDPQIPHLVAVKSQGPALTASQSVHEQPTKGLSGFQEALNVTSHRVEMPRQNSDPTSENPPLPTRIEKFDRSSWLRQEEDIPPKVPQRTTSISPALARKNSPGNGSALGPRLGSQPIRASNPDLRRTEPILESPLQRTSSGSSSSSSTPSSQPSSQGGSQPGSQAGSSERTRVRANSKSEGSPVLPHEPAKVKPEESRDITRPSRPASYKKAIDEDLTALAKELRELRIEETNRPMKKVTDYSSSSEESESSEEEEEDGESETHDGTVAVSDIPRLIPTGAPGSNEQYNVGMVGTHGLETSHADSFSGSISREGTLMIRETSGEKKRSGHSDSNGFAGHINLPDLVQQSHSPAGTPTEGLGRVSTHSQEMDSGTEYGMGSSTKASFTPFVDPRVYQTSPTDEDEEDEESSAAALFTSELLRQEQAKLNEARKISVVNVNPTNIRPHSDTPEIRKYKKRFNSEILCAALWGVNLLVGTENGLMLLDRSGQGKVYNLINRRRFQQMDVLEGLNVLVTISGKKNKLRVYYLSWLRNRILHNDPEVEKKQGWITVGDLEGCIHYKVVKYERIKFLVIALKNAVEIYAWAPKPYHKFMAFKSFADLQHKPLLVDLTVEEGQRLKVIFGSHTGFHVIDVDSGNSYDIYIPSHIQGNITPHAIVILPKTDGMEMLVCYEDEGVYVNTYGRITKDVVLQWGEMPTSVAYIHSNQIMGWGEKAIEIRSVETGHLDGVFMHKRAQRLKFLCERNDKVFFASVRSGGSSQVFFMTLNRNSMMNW
Serine/threonine-protein kinase 10 (Homo sapiens), sequence (O94804 whole entry, looked up): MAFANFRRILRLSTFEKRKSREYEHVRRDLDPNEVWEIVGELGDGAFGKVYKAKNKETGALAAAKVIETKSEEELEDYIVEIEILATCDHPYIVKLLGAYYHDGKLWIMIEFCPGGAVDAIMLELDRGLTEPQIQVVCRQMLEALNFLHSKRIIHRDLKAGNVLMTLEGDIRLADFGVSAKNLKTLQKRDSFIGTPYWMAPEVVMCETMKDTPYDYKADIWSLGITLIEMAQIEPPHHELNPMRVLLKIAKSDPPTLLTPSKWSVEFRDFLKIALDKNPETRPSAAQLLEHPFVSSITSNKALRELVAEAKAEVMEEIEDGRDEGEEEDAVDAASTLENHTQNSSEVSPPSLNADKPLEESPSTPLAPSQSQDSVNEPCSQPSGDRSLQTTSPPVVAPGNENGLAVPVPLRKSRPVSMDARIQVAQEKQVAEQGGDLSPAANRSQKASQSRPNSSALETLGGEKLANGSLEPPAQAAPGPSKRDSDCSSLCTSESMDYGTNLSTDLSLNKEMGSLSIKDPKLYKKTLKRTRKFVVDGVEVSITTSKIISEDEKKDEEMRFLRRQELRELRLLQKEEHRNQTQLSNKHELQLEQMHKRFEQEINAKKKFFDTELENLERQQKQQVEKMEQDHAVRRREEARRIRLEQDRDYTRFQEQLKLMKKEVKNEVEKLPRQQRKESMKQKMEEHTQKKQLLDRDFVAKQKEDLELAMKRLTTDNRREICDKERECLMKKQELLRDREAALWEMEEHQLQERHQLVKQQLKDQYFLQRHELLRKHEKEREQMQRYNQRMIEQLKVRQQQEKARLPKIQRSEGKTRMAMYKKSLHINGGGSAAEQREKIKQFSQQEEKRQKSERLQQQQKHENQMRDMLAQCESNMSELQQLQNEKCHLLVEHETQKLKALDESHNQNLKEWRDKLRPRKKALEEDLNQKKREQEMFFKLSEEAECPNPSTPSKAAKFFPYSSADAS
Ribosomal protein S6 kinase alpha-1 (Homo sapiens), sequence (Q15418 whole entry, the tested form may be a part): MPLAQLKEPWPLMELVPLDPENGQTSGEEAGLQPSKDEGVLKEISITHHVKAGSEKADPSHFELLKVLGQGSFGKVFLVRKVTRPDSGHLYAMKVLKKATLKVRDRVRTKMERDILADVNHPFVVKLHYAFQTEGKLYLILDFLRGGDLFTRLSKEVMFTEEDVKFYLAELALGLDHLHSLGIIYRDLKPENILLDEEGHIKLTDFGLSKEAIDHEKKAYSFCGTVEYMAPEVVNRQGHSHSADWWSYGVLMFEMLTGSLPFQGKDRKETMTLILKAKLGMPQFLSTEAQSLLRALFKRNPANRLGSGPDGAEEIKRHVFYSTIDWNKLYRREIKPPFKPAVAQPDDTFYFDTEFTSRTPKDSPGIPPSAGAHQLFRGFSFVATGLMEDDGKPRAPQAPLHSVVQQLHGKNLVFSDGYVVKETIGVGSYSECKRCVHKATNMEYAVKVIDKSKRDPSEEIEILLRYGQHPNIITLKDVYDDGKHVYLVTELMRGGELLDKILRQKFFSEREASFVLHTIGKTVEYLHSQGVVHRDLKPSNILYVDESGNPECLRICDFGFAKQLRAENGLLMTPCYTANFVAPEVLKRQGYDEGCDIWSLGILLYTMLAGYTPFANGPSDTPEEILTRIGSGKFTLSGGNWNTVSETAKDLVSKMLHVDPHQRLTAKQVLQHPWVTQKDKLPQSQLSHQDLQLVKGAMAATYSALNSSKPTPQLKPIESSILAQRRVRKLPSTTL
Calcium/calmodulin-dependent protein kinase kinase 2 (Homo sapiens), sequence (Q96RR4 2-588 limits assumed): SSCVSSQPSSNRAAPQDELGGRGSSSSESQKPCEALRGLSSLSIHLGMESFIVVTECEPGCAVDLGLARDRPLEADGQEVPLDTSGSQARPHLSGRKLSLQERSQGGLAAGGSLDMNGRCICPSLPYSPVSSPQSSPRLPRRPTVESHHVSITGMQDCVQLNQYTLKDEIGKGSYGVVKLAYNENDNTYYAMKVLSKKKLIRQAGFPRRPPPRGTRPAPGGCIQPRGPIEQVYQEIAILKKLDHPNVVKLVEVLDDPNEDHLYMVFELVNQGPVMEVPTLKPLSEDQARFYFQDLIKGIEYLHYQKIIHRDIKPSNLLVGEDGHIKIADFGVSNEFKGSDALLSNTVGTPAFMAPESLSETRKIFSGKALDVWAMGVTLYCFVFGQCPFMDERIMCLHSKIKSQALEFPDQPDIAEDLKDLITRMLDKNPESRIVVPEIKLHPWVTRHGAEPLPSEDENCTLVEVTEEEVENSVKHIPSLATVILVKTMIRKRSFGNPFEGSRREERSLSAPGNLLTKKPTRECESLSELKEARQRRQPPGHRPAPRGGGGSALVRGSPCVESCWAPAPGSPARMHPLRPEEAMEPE
Protein kinase C theta type (Homo sapiens), sequence (Q04759 whole entry, looked up): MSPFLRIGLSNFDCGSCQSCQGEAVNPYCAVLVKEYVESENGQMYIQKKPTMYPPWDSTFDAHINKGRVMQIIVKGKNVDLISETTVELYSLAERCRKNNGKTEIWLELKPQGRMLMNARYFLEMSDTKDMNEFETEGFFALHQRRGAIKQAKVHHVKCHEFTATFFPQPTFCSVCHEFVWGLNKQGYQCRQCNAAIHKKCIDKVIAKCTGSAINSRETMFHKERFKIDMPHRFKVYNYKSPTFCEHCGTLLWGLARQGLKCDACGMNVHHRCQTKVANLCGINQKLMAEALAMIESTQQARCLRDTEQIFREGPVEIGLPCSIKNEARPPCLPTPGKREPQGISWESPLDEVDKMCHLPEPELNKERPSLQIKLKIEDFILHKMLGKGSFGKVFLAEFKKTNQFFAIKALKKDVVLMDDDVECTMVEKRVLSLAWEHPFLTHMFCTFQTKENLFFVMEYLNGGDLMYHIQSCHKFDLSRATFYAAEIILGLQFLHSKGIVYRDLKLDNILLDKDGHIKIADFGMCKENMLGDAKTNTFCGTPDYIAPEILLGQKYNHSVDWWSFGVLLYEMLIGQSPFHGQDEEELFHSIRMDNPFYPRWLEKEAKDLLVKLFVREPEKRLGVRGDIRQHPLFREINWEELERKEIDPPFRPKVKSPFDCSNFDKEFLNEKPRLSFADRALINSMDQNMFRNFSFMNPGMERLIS

**Q.** Which percent of control [1] does the source give for `CCN1CCN(Cc2ccc(NC(=O)c3ccc(C)c(/C=C/c4cnc5[nH]ccc5c4OC)c3)cc2C(F)(F)F)CC1` here?
**A.** The percent of control was 0.8%.

**Q.** What about the inhibition [2] of the same compound?
**A.** The inhibition was 50%.

**Q.** Which results are given for `CCN1CCN(Cc2ccc(NC(=O)c3ccc(C)c(Oc4ccnc5[nH]ccc45)c3)cc2C(F)(F)F)CC1`?
**A.** inhibition [3]: inactive; inhibition [4]: 85.6%; inhibition (RAW): Dose-Dependent Effect; inhibition [5]: inactive; inhibition at 1 µM [6]: -3.2%; inhibition [7]: -2.3%; inhibition [8]: 5%; inhibition [9]: inactive; residual activity [10]: 8.2%; inhibition [11]: 28%; inhibition [12]: 2.8%

**Q.** For `CNc1cc(Oc2cc(C(=O)Nc3cc(-n4cnc(C)c4)cc(C(F)(F)F)c3)ccc2C)ncn1`, which inhibition [13] is on record?
**A.** The inhibition was 4.9%.

**Q.** With `CNc1cc(Oc2cc(C(=O)Nc3cc(N4CCN(C)CC4)cc(C(F)(F)F)c3)ccc2C)ncn1` as the compound, how does the inhibition [14] read?
**A.** The inhibition was 15.3%.

**Q.** And the inhibition [15]?
**A.** Its inhibition is 8.7%.
